Columns and labels:
[1] = Cmax in CD1 mouse at 50 mg/kg, po; format: ADME, organism-based; set-up: dose 50 mg/kg, route oral; conditions: in vivo
In short: (§1)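 Male CD-1 mice given one 50 mg/kg oral gavage dose (n = 3), vehicle 0.9% saline or 5% DMSO/95% PEG300 depending on compound. Retro-orbital blood into EDTA under isoflurane at 15, 30, 60 min and 2, 4, 8, 10, 24, 48 h (3 mice per time point). Plasma analysed by LC-MS/MS; AUC0-t, Cmax, Tmax, t1/2 derived by noncompartmental software.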

[2] = AUClast in CD1 mouse at 50 mg/kg, po; format: ADME, organism-based; set-up: time 0 - last, dose 50 mg/kg, route oral; conditions: plasma; in short: as §1
[3] = Tmax in CD1 mouse at 50 mg/kg, po; format: ADME, organism-based; set-up: dose 50 mg/kg, route oral; conditions: in vivo; in short: as §1
[4] = Permeability by PAMPA assay at pH 7.4; format: ADME
In short: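 Double-sink PAMPA, GIT-0 lipid-coated filter. Donor 50 μM final (from DMSO stock) at pH 5.0, 6.2 or 7.4; acceptor pH 7.4. Stirred 30 min (40 μm aqueous boundary layer), constant humidity. Both compartments read by UV absorbance 250–500 nm; Pe (cm/s) calculated, four wells per pH, mean ± SD.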

[5] = Toxicity in po dosed CD1 mouse administered qd for 7 days; format: organism-based; conditions: in vivo
In short: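 Male and female CD-1 mice (6–8 weeks, n = 5/sex/dose group) received oral gavage once daily for 7 days at 50, 100, 200 or 100, 200, 400 mg/kg/day, depending on the article. The article was suspended daily in 5% DMSO:95% PEG 300, and vehicle-treated animals served as controls. Body weights were taken predose, on day 4 and on day 8. Day-8 retro-orbital blood went to hematology and serum chemistry, followed by necropsy with histopathology and organ weights. MTD was estimated.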

[6] = Permeability by PAMPA assay at pH 6.2; format: ADME
[7] = Permeability by PAMPA assay at pH 5.0; format: ADME

Compound | Cmax [1] [nM] | AUC(0-t) [2] [µM·h] | Tmax [3] [min] | permeability [4] [×10⁻⁶ cm/s] | MTD at 168 h [5] [mg/kg] | permeability [6] [×10⁻⁶ cm/s] | permeability [7] [×10⁻⁶ cm/s]
CCN(CC)CCCC(C)Nc1ccnc2cc(Oc3ccccc3)ccc12 (stereo not drawn) | 261 | 0.726 | 30 | – | – | – | –
COc1cccc(CNCCCNc2ccnc3cc(Cl)ccc23)c1O | 65.9 | 0.62 | 240 | 1363 | 400 | – | –
CCN(CC)CCCC(C)Nc1ccnc2cc(Cl)ccc12 (stereo not drawn) [CHLOROQUINE] | 444 | 2.64 | 30 | 775 | – | 51 | –
Clc1ccc2c(NCCCNCc3cccc4c3OCO4)ccnc2c1 | 240 | 2.03 | 120 | 2400 | 100 | 979 | 19
CCCN(CCCNc1ccnc2cc(Cl)ccc12)CC1CC1 | 437 | 6.79 | 30 | 1109 | – | 2 | –
CCN(CC)CCCC(C)Nc1ccnc2cc(C(F)(F)F)ccc12 (stereo not drawn) | – | – | – | 2704 | – | 235 | 2
